Assay results as given in ChEMBL document CHEMBL1148785, “Second generation tetrahydroquinoline-based protein farnesyltransferase inhibitors as antimalarials” (J Med Chem, 2007).

Columns and labels:
[1] = system: Plasmodium falciparum; experiment: Inhibition of Plasmodium falciparum protein farnesyltransferase at 50 nM by scintillation proximity assay
[2] = system: Plasmodium falciparum; experiment: Inhibition of Plasmodium falciparum protein farnesyltransferase at 5 nM by scintillation proximity assay
[3] = system: Plasmodium falciparum; experiment: Inhibition of Plasmodium falciparum protein farnesyltransferase at 0.5 nM by scintillation proximity assay
[4] = system: Plasmodium falciparum; experiment: Antimalarial activity against Plasmodium falciparum K1; assay type: functional; settings: Plasmodium falciparum, K1; read-out: ED50 (the source's name)
Procedure, shortened: (§1)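 Asynchronous culture in type A+ erythrocytes at 0.5% parasitemia and 0.5% hematocrit, grown in RPMI-1640 with 20% heat-inactivated human A+ plasma. Compound was serially diluted from a top final 5 µM, with DMSO vehicle as 100% growth. Plates ran 48 h at 37 °C under 5% CO2/5% O2/90% N2, then [3H]-hypoxanthine (0.3 µCi) for 24 h. Filter-harvested counts were corrected for the uninfected-RBC background. ED50 by linear regression; duplicates averaged.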

[5] = target: Protein farnesyltransferase (Rattus norvegicus); experiment: Inhibition of protein farnesyltransferase
[6] = Inhibition of Plasmodium falciparum protein farnesyltransferase by scintillation proximity assay
[7] = system: Plasmodium falciparum; experiment: Antimalarial activity against Plasmodium falciparum 3D7; assay type: functional; settings: Plasmodium falciparum, 3D7; read-out: ED50 (the source's name); procedure, shortened: as §1

SMILES	inhibition [1] [%]	inhibition [2] [%]	inhibition [3] [%]	EC50 [4] [nM]	IC50 [5] [nM]	IC50 [6] [nM]	EC50 [7] [nM]
Cn1cncc1CN1CC(N(CC2CCN(C(=O)OC(C)(C)C)CC2)S(=O)(=O)c2ccccn2)Cc2cc(C#N)ccc21 (stereo not drawn)	100	89	19	180	7	–	–
Cn1cncc1CN1CC(N(CC2CCN(C(=O)c3ccccc3)CC2)S(=O)(=O)c2ccccn2)Cc2cc(C#N)ccc21 (stereo not drawn)	94	20	63	330	16	7	150
Cc1ccccc1CN(C1Cc2cc(C#N)ccc2N(Cc2cncn2C)C1)S(=O)(=O)c1cn(C)cn1 (stereo not drawn)	100	95	34	20	3.4	–	55
Cc1onc(-c2ccccc2)c1CN(C1Cc2cc(C#N)ccc2N(Cc2cncn2C)C1)S(=O)(=O)c1ccccn1 (stereo not drawn)	100	93	42	56	3	–	45
Cn1cncc1CN1CC(N(CC(=O)NC(C)(C)C)S(=O)(=O)c2nccn2C)Cc2cc(C#N)ccc21 (stereo not drawn)	80	27	2	3100	5	8	750
CCCC(=O)N1CCC(CN(C2Cc3cc(C#N)ccc3N(Cc3cncn3C)C2)S(=O)(=O)c2ccccn2)CC1 (stereo not drawn)	95	12	63	690	6.5	3	80
COCCCN(C1Cc2cc(C#N)ccc2N(Cc2cncn2C)C1)S(=O)(=O)c1cn(C)cn1 (stereo not drawn)	99	92	25	50	7.5	–	75
Cn1cncc1CN1CC(N(Cc2ccccn2)S(=O)(=O)c2ccccn2)Cc2cc(C#N)ccc21 (stereo not drawn)	100	93	4	100	3.8	–	51
Cn1cncc1CN1CC(N(CCn2cccc2)S(=O)(=O)c2ccccn2)Cc2cc(C#N)ccc21 (stereo not drawn)	99	96	74	10	1.7	–	17
CCC(=O)N1CCC(CN(C2Cc3cc(C#N)ccc3N(Cc3cncn3C)C2)S(=O)(=O)c2ccccn2)CC1 (stereo not drawn)	99	20	82	25	–	0.8	16
CCOC(=O)N1CCC(CN(C2Cc3cc(C#N)ccc3N(Cc3cncn3C)C2)S(=O)(=O)c2ccccn2)CC1 (stereo not drawn)	100	46	95	40	5.5	0.5	55
CC(C)C(=O)N1CCC(CN(C2Cc3cc(C#N)ccc3N(Cc3cncn3C)C2)S(=O)(=O)c2ccccn2)CC1 (stereo not drawn)	98	24	91	13	–	0.6	18
Cn1cncc1CN1CC(N(CC(=O)NC(C)(C)C)S(=O)(=O)c2ccc(F)cc2)Cc2cc(C#N)ccc21 (stereo not drawn)	71	33	30	5000	–	42	> 5000
Cn1cnc(S(=O)(=O)N(Cc2ccc(-n3cccn3)cc2)C2Cc3cc(C#N)ccc3N(Cc3cncn3C)C2)c1 (stereo not drawn)	98	98	56	38	2.6	0.5	42
Cn1cncc1CN1CC(N(CC2CCN(S(C)(=O)=O)CC2)S(=O)(=O)c2ccccn2)Cc2cc(C#N)ccc21 (stereo not drawn)	99	45	93	50	–	0.9	62
Cn1cnc(S(=O)(=O)N(Cc2ccc(C(=O)O)cc2)C2Cc3cc(C#N)ccc3N(Cc3cncn3C)C2)c1 (stereo not drawn)	66	19	0	> 5000	4.8	–	> 5000
Cn1cnc(S(=O)(=O)N(CC2CCNCC2)C2Cc3cc(C#N)ccc3N(Cc3cncn3C)C2)c1 (stereo not drawn)	65	6	0	> 5000	105	–	> 5000
CCNC(=O)N1CCC(CN(C2Cc3cc(C#N)ccc3N(Cc3cncn3C)C2)S(=O)(=O)c2ccccn2)CC1 (stereo not drawn)	98	60	95	65	–	0.65	67
Cn1cncc1CN1CC(N(Cc2cc3nsnc3cc2Cl)S(=O)(=O)c2ccccn2)Cc2cc(C#N)ccc21 (stereo not drawn)	53	4	–	3000	10	–	3000
Cn1cncc1CN1CC(N(Cc2ccc3ccccc3c2Br)S(=O)(=O)c2ccccn2)Cc2cc(C#N)ccc21 (stereo not drawn)	55	13	–	–	440	–	–
Cn1cncc1CN1CC(N(CC2CCN(C(=O)CC(F)(F)F)CC2)S(=O)(=O)c2ccccn2)Cc2cc(C#N)ccc21 (stereo not drawn)	98	30	77	55	–	2	43
CC(C)COC(=O)N1CCC(CN(C2Cc3cc(C#N)ccc3N(Cc3cncn3C)C2)S(=O)(=O)c2ccccn2)CC1 (stereo not drawn)	100	12	88	62	25	1.4	62
Cn1cnc(S(=O)(=O)N(Cc2ccc3ccccc3c2Br)C2Cc3cc(C#N)ccc3N(Cc3cncn3C)C2)c1 (stereo not drawn)	69	9	0	4500	1000	–	3000
Cn1cncc1CN1CC(N(CC2CCN(C(=O)C(C)(C)C)CC2)S(=O)(=O)c2ccccn2)Cc2cc(C#N)ccc21 (stereo not drawn)	99	17	76	75	–	1.2	48
Cn1cncc1CN1CC(N(CC2CCN(C(=O)CC(C)(C)C)CC2)S(=O)(=O)c2ccccn2)Cc2cc(C#N)ccc21 (stereo not drawn)	96	36	88	76	7.8	0.6	20
Cn1cncc1CN1CC(N(CC2CCN(C(=O)C3CC3)CC2)S(=O)(=O)c2ccccn2)Cc2cc(C#N)ccc21 (stereo not drawn)	100	39	94	10	–	0.75	11.5
